Assay results gathered from unrelated publications.
Protocols differ between the studies behind these lines. Converted amounts (≈) assume the structure as drawn.

N#Cc1ccc(NC(=S)NN=Cc2ccccc2)cc1  IC50 (CCRF-CEM; cell growth or viability; 72 h): 83 µg/mL
Cc1ccnc2c1NC(=O)c1cccnc1N2C1CC1  IC90 (Human immunodeficiency virus 1; viral replication, inhibitor; human PBMC; clinical isolate): 0.227 µM
[H]/N=C(/N)N[C@H]1[C@H](O)[C@@H](O)[C@H](O[C@@H]2O[C@@H](C)[C@](O)(C=O)[C@H]2O[C@@H]2O[C@@H](CO)[C@H](O)[C@@H](O)[C@@H]2NC)[C@@H](N/C(N)=N\[H])[C@@H]1O  MIC (Mycolicibacterium fortuitum; microbial growth; ATCC6841): 50 µg/mL
COC(=O)c1cc(-c2cccc(NC(=O)Nc3ccc(F)cc3)c2)on1  MIC (Mycolicibacterium fortuitum; microbial growth, broth dilution; ATCC6841; 48 h): > 64 µg/mL
Nc1ccn(C[C@@H](CO)OCP(=O)(O)O)c(=O)n1  IC50 (Cowpox virus; viral replication): 30 µM
CC(C(=O)NCc1ccccc1)c1cccc(C(OC(=O)NCc2ccccc2)c2ccccc2)c1 (stereo not drawn)  IC50 (CCRF-CEM; cell growth or viability; 72 h): 2.7 µM
CO[C@H]1/C=C/O[C@@]2(C)Oc3c(C)c(O)c4c(O)c(c(/C=N/N5CCN(C)CC5)c(O)c4c3C2=O)NC(=O)/C(C)=C\C=C\[C@H](C)[C@H](O)[C@@H](C)[C@@H](O)[C@@H](C)[C@H](OC(C)=O)[C@@H]1C  MIC (Mycobacterium marinum; microbial growth; 5 days): < 0.78 µM
CCOC(=O)c1c(CSc2ccccc2)n(C)c2cc(Br)c(O)c(CN(C)C)c12  MIC50 (Cowpox virus; microbial growth): > 37 µM
COC(=O)c1cc(-c2cccc(NC(=O)Nc3ccccc3)c2)on1  MIC (Mycolicibacterium fortuitum; microbial growth, broth dilution; ATCC6841; 48 h): > 64 µg/mL
N#Cc1ccc(NC(=S)NN=Cc2ccc(N(CCCl)CCCl)cc2)cc1  IC50 (CCRF-CEM; cell growth or viability; 72 h): 0.7 µg/mL
CCOC(=O)c1nnn(-c2cccc(NC(=O)Nc3ccc(Cl)c(Cl)c3)c2)c1C  MIC (Mycolicibacterium fortuitum; microbial growth, broth dilution; ATCC6841; 48 h): > 64 µg/mL
Nc1nc(O)c2ncn(COC(CO)CO)c2n1  MIC50 (Cowpox virus; microbial growth): > 100 µM
CO[C@H]1/C=C/O[C@@]2(C)Oc3c(C)c(O)c4c(O)c(c(/C=N/N5CCN(C)CC5)c(O)c4c3C2=O)NC(=O)/C(C)=C\C=C\[C@H](C)[C@H](O)[C@@H](C)[C@@H](O)[C@@H](C)[C@H](OC(C)=O)[C@@H]1C  MIC (Mycolicibacterium fortuitum; microbial growth; ATCC6841): 3.1 to 6.2 µg/mL
CC(C(=O)N1CCCC1)c1cccc(C(OC(=O)N2CCCC2)c2ccccc2)c1 (stereo not drawn)  IC50 (CCRF-CEM; cell growth or viability; 72 h): 42 µM
COC(=O)c1cc(-c2cccc(NC(=S)Nc3ccccc3Cl)c2)on1  MIC (Mycolicibacterium fortuitum; microbial growth, broth dilution; ATCC6841; 48 h): > 64 µg/mL
CC(C)CN(C[C@@H](O)[C@H](Cc1ccccc1)NC(=O)O[C@H]1CO[C@H]2OCC[C@H]21)S(=O)(=O)c1ccc(N)cc1  IC50 (Human immunodeficiency virus 1; viral replication; MT4): 0.0032 µM
COC(=O)c1cc(-c2cccc(NC(=O)Nc3ccccc3F)c2)on1  MIC (Mycolicibacterium fortuitum; microbial growth, broth dilution; ATCC6841; 48 h): > 64 µg/mL
O=c1[nH]c(=O)n([C@H]2C[C@H](O)[C@@H](CO)O2)cc1/C=C/Br  MIC50 (Cowpox virus; microbial growth): 50 µM (≈ 16.7 µg/mL)
